Consider 1 compound from ChEMBL document CHEMBL4400543, “Identification and Characterization of AES-135, a Hydroxamic Acid-Based HDAC Inhibitor That Prolongs Survival in an Orthotopic Mouse Model of Pancreatic Cancer” (J Med Chem, 2019).

In data set [1] the target is Signal transducer and activator of transcription 3 (Homo sapiens) (UniProt P40763). Description: Inhibition of STAT3 phosphorylation at S727 residue in human BTSC 100EF cells at 1 to 10 uM after 24 hrs by Western blot method. In kind it is cell-based. The method in brief: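 BTSCs dissociated to single cells and treated with drug or DMSO. Lysed in RIPA buffer with protease inhibitors. 20 μg lysate run on SDS-PAGE and transferred to nitrocellulose. Blocked in 5% milk, primary antibody overnight at 4 °C, then HRP secondary for 1 h.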

Data set [2] can be described thus: Cytotoxicity against mouse KPC monolayer cells assessed as reduction in tumor spheroid intensity after 72 hrs by Alamar Blue assay. In kind it is functional, cell-based. The method, boiled down:
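Monolayer proliferation of STR-authenticated, mycoplasma-checked patient-derived PDAC lines and mouse KPC cells. Plated at 2000 cells/well, treated 72 h, read by alamarBlue. At least triplicate, n = 3–5.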
In general terms: The colour change of resazurin is a common sign of viable cells or microbes.

Data set [3] in a line: Apparent permeability across basolateral to apical side in human Caco2 cells at 5 uM by LC-MS/MS analysis. In kind it is ADME, cell-based. To be noted: caco-2, 5 µM. The method in brief:
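Caco-2 monolayer permeability run in duplicate. Monolayer integrity checked by TEER and Lucifer Yellow fluorescence (ex 485/em 530 nm). Papp measured apical-to-basolateral and basolateral-to-apical by LC-ESI-MS/MS with internal standards. Digoxin, prazosin and propranolol as controls.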

Active and inactive are the calls of the source. The calls are words filed in the database; no cut-off is given here.

Chain of Signal transducer and activator of transcription 3 (Homo sapiens) (P40763 whole entry): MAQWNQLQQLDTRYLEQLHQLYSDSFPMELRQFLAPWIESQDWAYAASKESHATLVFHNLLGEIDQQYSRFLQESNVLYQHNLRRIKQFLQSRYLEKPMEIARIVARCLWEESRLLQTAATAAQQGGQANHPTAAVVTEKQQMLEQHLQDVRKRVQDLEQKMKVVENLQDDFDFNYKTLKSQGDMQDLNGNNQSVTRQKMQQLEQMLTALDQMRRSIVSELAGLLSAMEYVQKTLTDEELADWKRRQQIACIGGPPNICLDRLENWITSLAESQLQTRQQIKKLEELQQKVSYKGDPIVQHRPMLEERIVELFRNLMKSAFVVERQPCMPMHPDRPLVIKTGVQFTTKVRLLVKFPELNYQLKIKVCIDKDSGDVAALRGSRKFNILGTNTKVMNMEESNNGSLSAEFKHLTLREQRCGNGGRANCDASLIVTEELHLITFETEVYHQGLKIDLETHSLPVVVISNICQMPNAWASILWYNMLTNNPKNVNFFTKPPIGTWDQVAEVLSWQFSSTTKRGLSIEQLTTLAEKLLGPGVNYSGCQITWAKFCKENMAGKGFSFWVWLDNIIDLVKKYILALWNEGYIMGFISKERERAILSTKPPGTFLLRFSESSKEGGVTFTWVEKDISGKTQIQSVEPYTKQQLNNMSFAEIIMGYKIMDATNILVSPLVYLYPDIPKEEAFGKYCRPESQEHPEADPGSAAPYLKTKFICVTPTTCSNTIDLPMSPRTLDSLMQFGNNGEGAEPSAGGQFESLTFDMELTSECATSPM

For the compound `CC(C)(C)c1ccc(CN(C(=O)CN(Cc2c(F)c(F)c(F)c(F)c2F)S(=O)(=O)c2ccc(F)cc2)c2ccc(C(=O)NO)cc2)cc1`, the inhibition entry in data set [1] is “inactive”. For the same compound, in data set [2], the half-inhibitory concentration (IC50) worked out at 1.3 µM. Further, the apparent permeability coefficient (Papp) in data set [3] was 1.02 ×10⁻⁶ cm/s.

Broadly, the IC50 is the midpoint of a concentration-inhibition curve. A word on the Papp: it is the rate of passage across a membrane or cell layer, normalised by area and donor concentration.
